The source of these data is ChEMBL document CHEMBL4422684, “Identification of novel lysine demethylase 5-selective inhibitors by inhibitor-based fragment merging strategy” (Bioorg Med Chem, 2019).

The experiment has as its target T1, Lysine-specific demethylase 3A (Homo sapiens) (UniProt Q9Y4C1).
T1 sequence (whole entry): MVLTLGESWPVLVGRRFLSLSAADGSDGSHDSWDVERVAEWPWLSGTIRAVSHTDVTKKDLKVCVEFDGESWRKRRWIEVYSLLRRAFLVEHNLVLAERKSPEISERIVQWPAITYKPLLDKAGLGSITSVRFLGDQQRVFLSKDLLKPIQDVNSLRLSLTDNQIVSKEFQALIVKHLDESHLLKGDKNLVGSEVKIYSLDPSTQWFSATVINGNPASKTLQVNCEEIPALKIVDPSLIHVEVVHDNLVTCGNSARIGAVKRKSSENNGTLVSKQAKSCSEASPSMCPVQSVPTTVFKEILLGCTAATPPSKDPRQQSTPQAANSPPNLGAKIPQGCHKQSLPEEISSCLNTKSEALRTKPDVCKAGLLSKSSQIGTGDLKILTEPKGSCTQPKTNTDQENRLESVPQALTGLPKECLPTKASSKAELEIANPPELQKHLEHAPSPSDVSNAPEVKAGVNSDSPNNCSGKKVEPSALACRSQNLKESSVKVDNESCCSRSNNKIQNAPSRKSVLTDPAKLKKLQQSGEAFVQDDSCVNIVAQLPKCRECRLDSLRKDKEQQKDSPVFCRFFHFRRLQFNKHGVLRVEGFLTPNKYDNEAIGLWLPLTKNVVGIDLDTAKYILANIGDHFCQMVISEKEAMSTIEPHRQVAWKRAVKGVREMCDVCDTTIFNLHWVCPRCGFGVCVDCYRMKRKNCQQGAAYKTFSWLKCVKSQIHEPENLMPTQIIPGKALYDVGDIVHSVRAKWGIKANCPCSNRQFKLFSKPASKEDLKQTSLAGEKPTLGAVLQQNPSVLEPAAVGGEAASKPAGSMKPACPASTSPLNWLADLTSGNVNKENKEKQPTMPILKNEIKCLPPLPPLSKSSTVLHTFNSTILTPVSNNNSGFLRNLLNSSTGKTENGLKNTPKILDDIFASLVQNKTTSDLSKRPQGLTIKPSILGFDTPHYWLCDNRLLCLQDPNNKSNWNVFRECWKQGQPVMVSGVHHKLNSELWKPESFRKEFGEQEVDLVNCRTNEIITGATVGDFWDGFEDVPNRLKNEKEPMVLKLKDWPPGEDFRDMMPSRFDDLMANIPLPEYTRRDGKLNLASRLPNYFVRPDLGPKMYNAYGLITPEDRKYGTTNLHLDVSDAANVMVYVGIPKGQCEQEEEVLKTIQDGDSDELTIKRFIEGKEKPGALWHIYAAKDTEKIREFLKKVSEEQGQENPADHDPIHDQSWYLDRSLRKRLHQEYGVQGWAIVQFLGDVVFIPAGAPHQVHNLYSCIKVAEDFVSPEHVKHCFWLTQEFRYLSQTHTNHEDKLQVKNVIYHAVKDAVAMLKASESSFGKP
Kind of experiment: Inhibition of human N-terminal FLAG-tagged KDM3A (2 to 1321 residues) expressed in baculovirus infected Sf9 insect cells at 25 uM using H3(1-21)K9(Me1)-GGK(Biotin)/2-OG as substrate measured after 1 hr by Alphalisa assay relative to control. The method in brief: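 AlphaLISA demethylase assay in 50 mM HEPES pH 7.5, 0.1% BSA, 0.01% Tween 20 with DMSO. Enzyme and inhibitor combined, then peptide plus 2-OG (50 µM), Fe(II) (5 µM) and ascorbate (100 µM) in the added mix; 1 h at room temperature with shaking.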

`CCCCCCN(C)Cc1ccc(-c2[nH]c3c(C#N)cnn3c(=O)c2C(C)C)cc1` displayed an inhibition of 13%.

In general, inhibition refers to the drop in the measured response relative to a control, in per cent. A high value points to strong suppression.
